The RNAGym collection of RNA variant scans (doi:10.1002/anie.201605470)

B1: Osa-1-4 twister ribozyme (parent)
chain: CCGCCUAACACUGCCAAUGCCGGUCCCAAGCCCGGAUAAAAGUGGAGGGGGCGG

Variants of: B1
Assay: self-cleavage, relative activity (ratio to wild type); higher = more cleavage; co-transcriptional
How it was run: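 The 48 positions downstream of the cleavage site in a 54-nucleotide Oryza sativa twister ribozyme template were synthesised at 97 % wild-type base and 1 % of each other base. The template was transcribed in vitro at 37 °C for 2 h, with self-cleavage allowed during transcription. Reads with or without upstream sequence after deep sequencing marked cleavage status, and relative activity is fraction cleaved normalised to wild type.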

Variant | self-cleavage
CCGCCUAACACUGCCAAUGCCGGUCCCAAGCCCGGAUAAAAGUGGAGGCGGCCG | 0.03
CCGCCUAACACUGCCAAUGCCGGUCCCAAGCCCGGAAAAAAGUGGAGGAGGCGG | 0.13
CCGCCUAACACUGCCAAUGCCGGUCCCAAGCCCGGAGAAAAGUGGAGGAGGCGG | 0.27
CCGCCUAACACUGCCAAUGCCGGUCCCAAGCCCGGACAAAAGUGGAGGAGGCGG | 0.19
CCGCCUAACACUGCCAAUGCCGGUCCCAAGCCCGGACAAAAGUGGAGGCGGCGG | 0.07
CCGCCUAACACUGCCAAUGCCGGUCCCAAGCCCGGAAAAAAGUGGAGGCGGCGG | 0.05
CCGCCUAACACUGCCAAUGCCGGUCCCAAGCCCGGAGAAAAGUGGAGGCGGCGG | 0.08
CCGCCUAACACUGCCAAUGCCGGUCCCAAGCCCGGAUAAAAGCGGAGGCGGCGG | 0.1
CCGCCUAACACUGCCAAUGCCGGUCCCAAGCCCGGAUAAAAGAGGAGGCGGCGG | 0.08
CCGCCUAACACUGCCAAUGCCGGUCCCAAGCCCGGAUAAAAGGGGAGGCGGCGG | 0.04
CCGCCUAACACUGCCAAUGCCGGUCCCAAGCCCGGAUAAAAGCGGAGGAGGCGG | 0.07
CCGCCUAACACUGCCAAUGCCGGUCCCAAGCCCGGAUAAAAGGGGAGGAGGCGG | 0.08
CCGCCUAACACUGCCAAUGCCGGUCCCAAGCCCGGAUAAAAGAGGAGGAGGCGG | 0.08
CCGCCUAACACUGCCAAUGCCGGUCCCAAGCCCGGAUAAAAGUGGAGUGCGCGG | 0.07
CCGCCUAACACUGCCAAUGCCGGUCCCAAGCCCGGAUAAAAGUGGAGUGUGCGG | 0.07
CCGCCUAACACUGCCAAUGCCGGUCCCAAGCCCGGAUAAAAGUGGAGUGAGCGG | 0.21
CCGCCUAACACUGCCAAUGCCGGUCCCAAGCCCGGAUAAAAGUGGAGGCGGCGU | 0.08
CCGCCUAACACUGCCAAUGCCGGUCCCAAGCCCGGAUAAAAGUGGAGGCGGCGC | 0.05
CCGCCUAACACUGCCAAUGCCGGUCCCAAGCCCGGAUAAAAGUGGAGGCGGCGA | 0.06
CCGCCUAACACAGCCAAUGCCGGUCCCAAGCCCGGAUAAAAGUGGAGGAGGCGG | 0.08
CCGCCUAACACCGCCAAUGCCGGUCCCAAGCCCGGAUAAAAGUGGAGGAGGCGG | 0.05
CCGCCUAACACGGCCAAUGCCGGUCCCAAGCCCGGAUAAAAGUGGAGGAGGCGG | 0.06
CCGCCUAACACUGCCAAUGCCGGGCCCAAGCCCGGAUAAAAGUGGAGGAGGCGG | 0.01
CCGCCUAACACUGCCAAUGCCGGCCCCAAGCCCGGAUAAAAGUGGAGGAGGCGG | 0.05
CCGCCUAACACUGCCAAUGCCGGACCCAAGCCCGGAUAAAAGUGGAGGAGGCGG | 0.05

Variant | self-cleavage
CCGCCUAACACUGCCAAUGCCGGGCCCAAGCCCGGAUAAAAGUGGAGCGGGCGG | 0.01
CCGCCUAACACUGCCAAUGCCGGCCCCAAGCCCGGAUAAAAGUGGAGCGGGCGG | 0.04
CCGCCUAACACUGCCAAUGCCGGACCCAAGCCCGGAUAAAAGUGGAGCGGGCGG | 0.04
CCGCCUAACACUGCCAAUGCCGGUCCCAAGCCCGGAUAAAAGUGGAGUGGCCGG | 0.04
CCGCCUAACACUGCCAAUGCCGGUCCCAAGCCCGGAUAAAAGUGGAGUGGACGG | 0.11
CCGCCUAACACUGCCAAUGCCGGUCCCAAGCCCGGAUAAAAGUGGAGUGGUCGG | 0.07
CCGCCUAACACUGCCAAUGCCGGGCCCAAGCCCGGAUAAAAGUGGAGUGGGCGG | 0.01
CCGCCUAACACUGCCAAUGCCGGCCCCAAGCCCGGAUAAAAGUGGAGUGGGCGG | 0.03
CCGCCUAACACUGCCAAUGCCGGACCCAAGCCCGGAUAAAAGUGGAGUGGGCGG | 0.03
CCGCCUAACACUGCCAAGGCCGGUCCCAAGCCCGGAUAAAAGUGGAGGCGGCGG | 0.09
CCGCCUAACACUGCCAACGCCGGUCCCAAGCCCGGAUAAAAGUGGAGGCGGCGG | 0.05
CCGCCUAACACUGCCAAAGCCGGUCCCAAGCCCGGAUAAAAGUGGAGGCGGCGG | 0.05
CCGCCUAACACUGCCAAUGCCGGUCCCAAGCCCGGAUAAAAGUGGAGUGGGCGU | 0.34
CCGCCUAACACUGCCAAUGCCGGUCCCAAGCCCGGAUAAAAGUGGAGUGGGCGA | 0.11
CCGCCUAACACUGCCAAUGCCGGUCCCAAGCCCGGAUAAAAGUGGAGUGGGCGC | 0.1
CCGCCUAACACUGCCAAUGCCGGUCCCAAGCCCGGAUAAAAGUGGAGGCUGCGG | 0.14
CCGCCUAACACUGCCAAUGCCGGUCCCAAGCCCGGAUAAAAGUGGAGGCCGCGG | 0.17
CCGCCUAACACUGCCAAUGCCGGUCCCAAGCCCGGAUAAAAGUGGAGGCAGCGG | 0.2
CCGCCUAACACUGCCAAUGCCGGUCCCAAGCCCGGAUAAAAGUGGAGGACGCGG | 0.22
CCGCCUAACACUGCCAAUGCCGGUCCCAAGCCCGGAUAAAAGUGGAGGAUGCGG | 0.23
CCGCCUAACACUGCCAAUGCCGGUCCCAAGCCCGGAUAAAAGUGGAGGAAGCGG | 0.27
CCGCCUAACACUGCCAAUGCCGGUCCCAAGCCCGGAUAAAAGUGGAGUGGGCUG | 0.08
CCGCCUAACACUGCCAAUGCCGGUCCCAAGCCCGGAUAAAAGUGGAGUGGGCAG | 0.1
CCGCCUAACACUGCCAAUGCCGGUCCCAAGCCCGGAUAAAAGUGGAGUGGGCCG | 0.06
